Measurements published in ChEMBL document CHEMBL1146122, “Neuropeptide Y (NPY) Y4 receptor selective agonists based on NPY(32-36): development of an anorectic Y4 receptor selective agonist with picomolar affinity” (J Med Chem, 2006).
Non-standard residues stand in square brackets, D forms with d. Residues, ends and D or L forms follow the SMILES beside them. Nva = CCC[C@H](N)C(=O)O

Assays:
[1] = target: T1, Neuropeptide Y receptor type 2 (Homo sapiens, UniProt P49146); assay: Agonist activity at human NPY2 receptor in CHO cells by inhibition of forskolin-stimulated cAMP synthesis; type: functional, cell-based
T1 sequence (P49146 whole entry): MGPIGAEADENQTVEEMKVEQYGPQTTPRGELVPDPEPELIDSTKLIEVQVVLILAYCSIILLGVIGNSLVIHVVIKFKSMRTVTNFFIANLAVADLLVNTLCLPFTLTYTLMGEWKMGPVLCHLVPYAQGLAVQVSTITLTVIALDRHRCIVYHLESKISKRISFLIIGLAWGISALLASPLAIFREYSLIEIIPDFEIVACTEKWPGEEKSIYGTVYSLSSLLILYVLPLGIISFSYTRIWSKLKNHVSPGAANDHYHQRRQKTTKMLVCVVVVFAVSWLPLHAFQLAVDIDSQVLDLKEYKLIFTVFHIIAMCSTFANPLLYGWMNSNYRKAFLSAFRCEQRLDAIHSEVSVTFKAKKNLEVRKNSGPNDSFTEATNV
In short: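 Whole-cell cAMP: Y1 in HEK293 cells; Y2, Y4 and Y5 in CHO cells; 30,000 cells/well grown 48 h. Cells preincubated 20 min at 37 °C in HBSS with 10 mM HEPES pH 7.4, 0.2% BSA, 4 mM MgCl2 and 1 mM IBMX. Then 10 min at 37 °C with forskolin (2.5 µM CHO; 5.0 µM HEK293) plus graded peptide. Ethanol lysis, 125I-cAMP flashplate readout. Triplicate points, ≥3 repeats, nonlinear regression.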

[2] = target: T2, Neuropeptide Y receptor type 4 (Homo sapiens, UniProt P50391); assay: Displacement of [125I]hPP from human NPY4 receptor expressed in CHO cells; type: cell-based
In short: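 Y4 binding used membranes from CHO cells stably expressing cloned human Y4, with 125I-PP as radioligand. Competing peptides were tested over a range of concentrations in 50 mM HEPES pH 7.3, 0.1% BSA, 2.5 mM CaCl2 and 1 mM MgCl2 for 90 min at room temperature. Separation was by filtration and γ-counting. Nonspecific binding was taken with 1 µM PP. Duplicate points, three experiments, nonlinear regression.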

[3] = target: T3, Neuropeptide Y receptor type 1 (Homo sapiens, UniProt P25929); assay: Displacement of […] from human NPY1 receptor expressed in CHO cells; type: cell-based
T3 sequence (P25929 whole entry): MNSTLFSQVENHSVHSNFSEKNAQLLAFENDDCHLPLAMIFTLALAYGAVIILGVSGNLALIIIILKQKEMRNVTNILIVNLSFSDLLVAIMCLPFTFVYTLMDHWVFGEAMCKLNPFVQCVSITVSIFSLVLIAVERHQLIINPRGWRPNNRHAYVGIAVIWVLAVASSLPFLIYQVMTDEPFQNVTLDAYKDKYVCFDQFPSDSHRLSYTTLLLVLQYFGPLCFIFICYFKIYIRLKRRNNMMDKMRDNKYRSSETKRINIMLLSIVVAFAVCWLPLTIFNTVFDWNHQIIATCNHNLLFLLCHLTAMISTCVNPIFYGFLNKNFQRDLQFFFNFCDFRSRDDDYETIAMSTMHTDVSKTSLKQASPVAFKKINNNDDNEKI
In short: (§1)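 Competition binding on membranes (5-10 µg protein) from CHO cells stably expressing human Y1, Y2 or rat-human hybrid Y5 receptors. Radioligand 0.2 nM 125I-PYY, incubated with a range of peptide concentrations in 50 mM HEPES pH 7.3, 0.1% BSA, 2.5 mM CaCl2 and 1 mM MgCl2 for 90 min at room temperature. Bound ligand separated on PEI-treated glass fibre filters, washed with PBS and γ-counted. 1 µM NPY defined nonspecific binding. Duplicate points, three experiments, nonlinear regression.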

[4] = target: T1, Neuropeptide Y receptor type 2; assay: Displacement of […] from human NPY2 receptor expressed in CHO cells; type: cell-based; in short: as §1
[5] = Displacement of […] from rat-human hybrid NPY5 receptor expressed in CHO cells; type: cell-based; in short: as §1
Homo sapiens [6] = species on record: Homo sapiens; assay: Selectivity for human NPY4 over NPY1 receptor
Homo sapiens [7] = species on record: Homo sapiens; assay: Selectivity for human NPY4 over NPY2 receptor
[8] = Selectivity for human NPY4 over rat-human hybrid NPY5 receptor
[9] = target: T2, Neuropeptide Y receptor type 4; assay: Agonist activity at human NPY4 receptor in CHO cells by inhibition of forskolin-stimulated cAMP synthesis

T2 sequence (P50391 whole entry): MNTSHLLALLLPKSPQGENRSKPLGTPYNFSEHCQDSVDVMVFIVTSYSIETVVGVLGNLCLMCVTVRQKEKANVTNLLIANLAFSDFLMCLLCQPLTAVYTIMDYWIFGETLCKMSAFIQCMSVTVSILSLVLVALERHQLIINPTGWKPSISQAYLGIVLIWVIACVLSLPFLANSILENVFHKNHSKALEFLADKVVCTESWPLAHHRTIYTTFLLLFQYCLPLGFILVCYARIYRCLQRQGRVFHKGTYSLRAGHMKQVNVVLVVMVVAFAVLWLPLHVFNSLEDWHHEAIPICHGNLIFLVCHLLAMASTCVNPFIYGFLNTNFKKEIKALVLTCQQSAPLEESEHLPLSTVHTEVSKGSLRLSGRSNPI

For `CCC[C@H](NC(=O)[C@H](CCCN=C(N)N)NC(=O)[C@H](Cc1c[nH]c2ccccc12)NC(=O)[C@H](Cc1ccc(O)cc1)NC(=O)[C@H](CCCN=C(N)N)NC(=O)[C@H](CCC)NC(=O)[C@H](CCCN=C(N)N)NC(=O)[C@H](Cc1c[nH]c2ccccc12)NC(=O)[C@H](Cc1ccc(O)cc1)NC(=O)[C@H](CCCN=C(N)N)NC(=O)[C@H](CCC)NC(=O)[C@H](CCCN=C(N)N)NC(=O)[C@@H](N)Cc1c[nH]c2ccccc12)C(=O)N[C@@H](CCCN=C(N)N)C(=O)N[C@@H](Cc1ccc(O)cc1)C(N)=O` (H-WR[Nva]RYWR[Nva]RYWR[Nva]RY-NH2), the EC50 [1] was 1180 nM, the Ki [2] was 3.9 nM and the Ki [3] was 30 nM. It also gave a Ki [4] of 50 nM, a Ki [5] of 160 nM and a Selectivity ratio (Homo sapiens [6]) of 10. The Selectivity ratio (Homo sapiens [7]) was 14, the Selectivity ratio [8] was 40 and the EC50 [9] was 230 nM.
